Measurements taken from ChEMBL document CHEMBL5257039, “Modulation of AMPA Receptor Gating by the Anticonvulsant Drug, Perampanel” (ACS Med Chem Lett, 2019).
Active and inactive are the calls of the source. No cut-off for these calls is given here.

What was measured:
Type in all cases: cell-based
[1] = target: T1, Glutamate receptor 3 (Homo sapiens, UniProt P42263); assay: Blockade of whole cell current in GluA3i-G (unknown origin) transfected in HEK293 cells assessed as opening of conductance level O1 measured at -60 mV in presence of glutamate at 1 uM by whole cell patch clamp assay; conditions: filed as negative allosteric modulator
T1 sequence (P42263 whole entry): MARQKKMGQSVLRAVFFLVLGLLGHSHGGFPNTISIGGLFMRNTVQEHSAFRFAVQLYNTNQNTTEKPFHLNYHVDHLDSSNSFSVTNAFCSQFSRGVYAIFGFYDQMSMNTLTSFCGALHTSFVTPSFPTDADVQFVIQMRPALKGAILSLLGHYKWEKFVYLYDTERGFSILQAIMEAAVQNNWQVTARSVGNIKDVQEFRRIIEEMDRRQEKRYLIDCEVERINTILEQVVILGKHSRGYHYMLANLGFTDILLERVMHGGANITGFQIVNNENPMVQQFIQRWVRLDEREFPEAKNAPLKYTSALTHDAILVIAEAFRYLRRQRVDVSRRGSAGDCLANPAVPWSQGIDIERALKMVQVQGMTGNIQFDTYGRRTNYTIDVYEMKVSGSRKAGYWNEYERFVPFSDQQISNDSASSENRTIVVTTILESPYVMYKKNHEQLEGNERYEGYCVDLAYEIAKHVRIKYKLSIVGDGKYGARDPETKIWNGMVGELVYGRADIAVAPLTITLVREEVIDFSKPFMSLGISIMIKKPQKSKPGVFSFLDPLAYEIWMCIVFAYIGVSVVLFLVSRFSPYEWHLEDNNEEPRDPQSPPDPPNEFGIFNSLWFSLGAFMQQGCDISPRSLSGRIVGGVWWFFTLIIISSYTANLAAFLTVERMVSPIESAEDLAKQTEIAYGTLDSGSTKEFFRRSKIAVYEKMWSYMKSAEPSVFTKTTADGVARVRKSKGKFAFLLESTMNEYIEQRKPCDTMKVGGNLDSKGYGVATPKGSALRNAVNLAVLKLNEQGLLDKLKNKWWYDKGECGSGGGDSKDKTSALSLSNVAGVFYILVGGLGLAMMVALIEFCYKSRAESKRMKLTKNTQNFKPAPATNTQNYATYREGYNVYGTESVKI
Procedure, shortened: (§1)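 Single homomeric GluA3i-G channels (flip, G at R/G editing site) were recorded cell-attached for 10–45 min in 5 mM L-glutamate plus 150–200 μM cyclothiazide to block desensitization. Inhibitor at 1 or 2 μM was coapplied with glutamate, and analysis used the steady-state segment. Amplitudes were fitted to closed and O1–O4 conductance levels. Fractional occupancy per level is reported as mean ± SD over 2–3 patches.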

[2] = target: T1, Glutamate receptor 3; assay: Blockade of whole cell current in GluA3i-G (unknown origin) transfected in HEK293 cells measured at -60 mV in presence of glutamate by whole cell patch clamp assay
Procedure, shortened: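 Whole-cell GluA3 currents were recorded at Vh −60 mV. Glutamate was applied first, then coapplied with inhibitor. Steady-state responses were normalized to currents in 5 mM glutamate in each of 19 cells, with 3–10 cells per concentration. The concentration–effect curve was fitted assuming simple inhibition.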

[3] = target: T1, Glutamate receptor 3; assay: Blockade of whole cell current in GluA3i-G (unknown origin) transfected in HEK293 cells assessed as fractional occupancy at level O3 by measuring ratio at -60 mV in presence of glutamate at 2 uM by whole cell patch clamp assay (RVB = 0.44 +/- 0.14); conditions: filed as negative allosteric modulator; procedure, shortened: as §1
[4] = target: T1, Glutamate receptor 3; assay: Blockade of whole cell current in GluA3i-G (unknown origin) transfected in HEK293 cells assessed as fractional occupancy at level O2 by measuring ratio at -60 mV in presence of glutamate at 2 uM by whole cell patch clamp assay (RVB = 0.23 +/- 0.051); conditions: filed as negative allosteric modulator; procedure, shortened: as §1
[5] = target: T1, Glutamate receptor 3; assay: Blockade of whole cell current in GluA3i-G (unknown origin) transfected in HEK293 cells assessed as fractional occupancy at level O1 by measuring ratio at -60 mV in presence of glutamate at 2 uM by whole cell patch clamp assay (RVB = 0.16 +/- 0.059); conditions: filed as negative allosteric modulator; procedure, shortened: as §1
[6] = target: T1, Glutamate receptor 3; assay: Blockade of whole cell current in GluA3i-G (unknown origin) transfected in HEK293 cells assessed as fractional occupancy at level C by measuring ratio at -60 mV in presence of glutamate at 2 uM by whole cell patch clamp assay (RVB = 0.037 +/- 0.010); conditions: filed as negative allosteric modulator; procedure, shortened: as §1
[7] = target: T1, Glutamate receptor 3; assay: Blockade of whole cell current in GluA3i-G (unknown origin) transfected in HEK293 cells assessed as fractional occupancy at level O4 by measuring ratio at -60 mV in presence of glutamate at 1 uM by whole cell patch clamp assay (RVB = 0.14 +/- 0.050); conditions: filed as negative allosteric modulator; procedure, shortened: as §1
[8] = target: T1, Glutamate receptor 3; assay: Blockade of whole cell current in GluA3i-G (unknown origin) transfected in HEK293 cells assessed as fractional occupancy at level O3 by measuring ratio at -60 mV in presence of glutamate at 1 uM by whole cell patch clamp assay (RVB = 0.44 +/- 0.14); conditions: filed as negative allosteric modulator; procedure, shortened: as §1
[9] = target: T1, Glutamate receptor 3; assay: Blockade of whole cell current in GluA3i-G (unknown origin) transfected in HEK293 cells assessed as fractional occupancy at level O2 by measuring ratio at -60 mV in presence of glutamate at 1 uM by whole cell patch clamp assay (RVB = 0.23 +/- 0.051); conditions: filed as negative allosteric modulator; procedure, shortened: as §1
[10] = target: T1, Glutamate receptor 3; assay: Blockade of whole cell current in GluA3i-G (unknown origin) transfected in HEK293 cells assessed as fractional occupancy at level O1 by measuring ratio at -60 mV in presence of glutamate at 1 uM by whole cell patch clamp assay (RVB = 0.16 +/- 0.059); conditions: filed as negative allosteric modulator; procedure, shortened: as §1
[11] = target: T1, Glutamate receptor 3; assay: Blockade of whole cell current in GluA3i-G (unknown origin) transfected in HEK293 cells assessed as fractional occupancy at level C by measuring ratio at -60 mV in presence of glutamate at 1 uM by whole cell patch clamp assay (RVB = 0.037 +/- 0.010); conditions: filed as negative allosteric modulator; procedure, shortened: as §1
[12] = target: T1, Glutamate receptor 3; assay: Blockade of whole cell current in GluA3i-G (unknown origin) transfected in HEK293 cells assessed as opening of conductance level O4 measured at -60 mV in presence of glutamate at 2 uM by whole cell patch clamp assay; procedure, shortened: as §1
[13] = target: T1, Glutamate receptor 3; assay: Blockade of whole cell current in GluA3i-G (unknown origin) transfected in HEK293 cells assessed as opening of conductance level O3 measured at -60 mV in presence of glutamate at 2 uM by whole cell patch clamp assay; procedure, shortened: as §1
[14] = target: T1, Glutamate receptor 3; assay: Blockade of whole cell current in GluA3i-G (unknown origin) transfected in HEK293 cells assessed as opening of conductance level O2 measured at -60 mV in presence of glutamate at 2 uM by whole cell patch clamp assay; conditions: filed as negative allosteric modulator; procedure, shortened: as §1
[15] = target: T1, Glutamate receptor 3; assay: Blockade of whole cell current in GluA3i-G (unknown origin) transfected in HEK293 cells assessed as opening of conductance level O1 measured at -60 mV in presence of glutamate at 2 uM by whole cell patch clamp assay; conditions: filed as negative allosteric modulator; procedure, shortened: as §1
[16] = target: T1, Glutamate receptor 3; assay: Blockade of whole cell current in GluA3i-G (unknown origin) transfected in HEK293 cells assessed as opening of conductance level O4 measured at -60 mV in presence of glutamate at 1 uM by whole cell patch clamp assay; procedure, shortened: as §1
[17] = target: T1, Glutamate receptor 3; assay: Blockade of whole cell current in GluA3i-G (unknown origin) transfected in HEK293 cells assessed as opening of conductance level O3 measured at -60 mV in presence of glutamate at 1 uM by whole cell patch clamp assay; procedure, shortened: as §1
[18] = target: T1, Glutamate receptor 3; assay: Blockade of whole cell current in GluA3i-G (unknown origin) transfected in HEK293 cells assessed as opening of conductance level O2 measured at -60 mV in presence of glutamate at 1 uM by whole cell patch clamp assay; conditions: filed as negative allosteric modulator; procedure, shortened: as §1

N#Cc1ccccc1-c1cc(-c2ccccn2)cn(-c2ccccc2)c1=O [PERAMPANEL]
Activity [1]: Active | IC50 [2]: 2100 nM | Ratio [3]: 0.015 | Ratio [4]: 0.25 | Ratio [5]: 0.49 | Ratio [6]: 0.23 | Ratio [7]: 0.001 | Ratio [8]: 0.13 | Ratio [9]: 0.53 | Ratio [10]: 0.3 | Ratio [11]: 0.078 | Activity [12]: inactive | Activity [13]: inactive | Activity [14]: Active | Activity [15]: Active | Activity [16]: inactive | Activity [17]: inactive | Activity [18]: Active
